Measured values from ChEMBL document CHEMBL1154243, “Chemical Constituents of the Roots of Euphorbia micractina” (J Nat Prod, 2009).
The source made the active and inactive calls. No cut-off for these calls is given here.

Experiments:
[1] = target: T1, Tyrosine-protein phosphatase non-receptor type 1 (Homo sapiens) (UniProt P18031); test: Inhibition of GST-tagged human PTP1B
T1 sequence (whole entry): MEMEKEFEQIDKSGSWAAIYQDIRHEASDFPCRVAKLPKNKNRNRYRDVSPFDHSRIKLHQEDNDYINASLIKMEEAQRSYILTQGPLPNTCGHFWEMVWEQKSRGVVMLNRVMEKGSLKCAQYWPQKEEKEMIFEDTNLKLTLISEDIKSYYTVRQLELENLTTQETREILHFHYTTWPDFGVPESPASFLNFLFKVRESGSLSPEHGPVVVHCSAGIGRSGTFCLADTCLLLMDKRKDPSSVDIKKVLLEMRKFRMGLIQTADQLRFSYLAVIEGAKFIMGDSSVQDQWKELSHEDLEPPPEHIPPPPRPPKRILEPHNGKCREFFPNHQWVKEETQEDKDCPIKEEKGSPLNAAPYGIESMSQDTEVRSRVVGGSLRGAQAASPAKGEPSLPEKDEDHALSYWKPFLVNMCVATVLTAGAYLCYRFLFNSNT

A2780 = test: Cytotoxicity against human A2780 cells after 4 days by MTT assay; type: functional, cell-based
[2] = test system: Human immunodeficiency virus 1; test: Antiviral activity against HIV-1 NL4-3 expressing VSV-G envelope infected in human 293T cells assessed as inhibition of viral replication after 48 hrs by Luciferase reporter gene assay; type: functional, organism-based
Method in brief: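 VSV-G-pseudotyped, env-deficient pNL4-3.luc.R-E- virions made by calcium phosphate cotransfection of 293 cells, then filtered. Virions quantified by p24 ELISA and diluted to 0.2 ng p24/mL. Compounds added 15 min before virus, with solvent-only blank. Luciferase in lysates read 48 h post-infection. Zidovudine served as positive control.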

With `COc1cc2ccc(=O)oc2cc1O` the inhibition [1] was “inactive”, the Activity (A2780) was “inactive” and the Activity [2] was “inactive”.
`C=C(C)[C@H](CC[C@H](C)[C@@H]1CC[C@]2(C)C3=C(CC[C@@]12C)[C@@]1(C)CC[C@H](O)C(C)(C)[C@@H]1CC3=O)OO` was tested, and the inhibition [1] was “inactive”, the Activity (A2780) was “inactive” and the inhibition [2] was “inactive”.
With `CCCCCCCCCCCCCCCCCCCCCCCCCCCCCCO` the inhibition [1] was “inactive”, the Activity (A2780) was “inactive” and the Activity [2] was “inactive”.
With `C[C@H]1[C@H](C)CC[C@]2(CO)CC[C@]3(C)C(=CC[C@@H]4[C@@]5(C)CC[C@H](O)C(C)(C)[C@@H]5CC[C@]43C)[C@H]12` the inhibition [1] was “inactive”, the Activity (A2780) was “inactive” and the Activity [2] was “inactive”.
With `COc1ccc(C(=O)OCCc2ccc(O)cc2)cc1` the inhibition [1] was “inactive”, the Activity (A2780) was “inactive” and the Activity [2] was “inactive”.
In the case of `CC1(C)CC[C@]2(CO)CC[C@]3(C)C(=CC[C@@H]4[C@@]5(C)CC[C@H](O)C(C)(C)[C@@H]5CC[C@]43C)[C@@H]2C1`, the inhibition [1] is reported as “inactive”, the Activity (A2780) is reported as “inactive” and the Activity [2] is reported as “inactive”.
For `CCCCCCCCCCCCCCCC(=O)OCC(O)CO` (stereo not given), the inhibition [1] was “inactive”, the Activity (A2780) was “inactive” and the Activity [2] was “inactive”.
For `CC[C@H](CC[C@@H](C)[C@H]1CC[C@H]2[C@@H]3CC=C4C[C@@H](O)CC[C@]4(C)[C@H]3CC[C@]12C)C(C)C`, the inhibition [1] was “inactive”, the Activity (A2780) was “inactive” and the Activity [2] was “inactive”.
In the case of `CC(=O)O[C@]12C[C@H](C)[C@H](O)[C@@H]1/C=C(\C)CC[C@H]1[C@@H](/C=C(\C)C2=O)C1(C)C`, the inhibition [1] is reported as “inactive”, the Activity (A2780) is reported as “inactive” and the Activity [2] is reported as “inactive”.
For `C[C@@H](C/C=C/C(C)(C)OO)[C@@H]1CC[C@]2(C)C3=C(C(=O)C[C@@]12C)[C@@]1(C)CC[C@H](O)C(C)(C)[C@@H]1CC3=O`, the inhibition [1] was “inactive”, the Activity (A2780) was “inactive” and the inhibition [2] was “inactive”.
`C[C@@H](C/C=C/C(C)(C)OO)[C@@H]1CC[C@]2(C)C3=C(CC[C@@]12C)[C@@]1(C)CC[C@H](O)C(C)(C)[C@@H]1CC3=O` was tested, and the inhibition [1] was “inactive”, the Activity (A2780) was “inactive” and the inhibition [2] was “inactive”.
With `C/C1=C\[C@@H]2[C@H](CC[C@@]3(C)O[C@@H]3[C@H]3[C@@H](O)[C@@H](C)C[C@]3(OC(=O)/C=C/c3ccccc3)C1=O)C2(C)C` [JOLKINOL B] the inhibition [1] was “inactive”, the Activity (A2780) was “inactive” and the IC50 ([2]; Human immunodeficiency virus 1, NL4-3, HEK-293T) was 12.6 µM.
In the case of `CC1=C2C=C3CC[C@@H]4C(C)(C)C(=O)CC[C@@]4(C)[C@@H]3C[C@H]2OC1=O`, the inhibition [1] is reported as “inactive”, the Activity (A2780) is reported as “inactive” and the Activity [2] is reported as “inactive”.
`CC1=C2C=C3CC[C@@H]4C(C)(C)[C@H](O)CC[C@@]4(C)[C@@H]3C[C@H]2OC1=O` was tested, and the inhibition [1] was “inactive”, the Activity (A2780) was “inactive” and the Activity [2] was “inactive”.
For `C=C(C)[C@H](O)CC[C@H](C)[C@@H]1CC[C@]2(C)C3=CC[C@H]4C(C)(C)[C@@H](O)CC[C@]4(C)C3=CC[C@@]12C`, the inhibition [1] was “inactive”, the Activity (A2780) was “inactive” and the inhibition [2] was “inactive”.
`C=C(C)[C@H](O)CC[C@H](C)[C@@H]1CC[C@]2(C)C3=C(CC[C@@]12C)[C@@]1(C)CC[C@H](O)C(C)(C)[C@@H]1CC3` was tested, and the inhibition [1] was “inactive”, the Activity (A2780) was “inactive” and the inhibition [2] was “inactive”.
For `CC(=O)O[C@H]1CC[C@@]2(C)[C@@H]3C[C@@H]4OC(=O)C(C)=C4C=C3CC[C@@H]2C1(C)C`, the inhibition [1] was “inactive”, the Activity (A2780) was “inactive” and the Activity [2] was “inactive”.
With `C=C(C)[C@@H]1CC[C@]2(CO)CC[C@]3(C)[C@H](CC[C@@H]4[C@@]5(C)CC[C@H](O)C(C)(C)[C@@H]5CC[C@]43C)[C@@H]12` [BETULIN] the inhibition [1] was “inactive”, the IC50 (A2780; A2780, 96 h) was 6.1 µM and the Activity [2] was “inactive”.
In the case of `CCCCC/C=C/C=C\C(=O)O[C@H]1C(C)=C[C@]23C(=O)[C@@H](C=C(COC(C)=O)[C@@H](O)[C@]12O)[C@H]1[C@@H](C[C@H]3C)C1(C)C`, the inhibition [1] is reported as “inactive”, the Activity (A2780) is reported as “inactive” and the Activity [2] is reported as “inactive”.
`O=C(O)/C=C/c1ccccc1` was tested, and the inhibition [1] was “inactive”, the Activity (A2780) was “inactive” and the Activity [2] was “inactive”.
With `CC1=C2C=C3CC[C@@H]4C(C)(C)[C@@H](O)CC[C@@]4(C)[C@@H]3C[C@H]2OC1=O` the inhibition [1] was “inactive”, the Activity (A2780) was “inactive” and the Activity [2] was “inactive”.
In the case of `C=C(C)[C@H](CC[C@@H](C)[C@@H]1CC[C@]2(C)C3=C(CC[C@@]12C)[C@@]1(C)CC[C@H](O)C(C)(C)[C@@H]1CC3=O)OO`, the inhibition [1] is reported as “inactive”, the Activity (A2780) is reported as “inactive” and the inhibition [2] is reported as “inactive”.
`C=C(C)[C@@H](CC[C@H](C)[C@@H]1CC[C@]2(C)C3=C(CC[C@@]12C)[C@@]1(C)CC[C@H](O)C(C)(C)[C@@H]1CC3=O)OO` was tested, and the inhibition [1] was “inactive”, the Activity (A2780) was “inactive” and the inhibition [2] was “inactive”.
`CCCCCCCCCC/C=C\CCCCCC(=O)OC(CO)CO` was tested, and the inhibition [1] was “inactive”, the Activity (A2780) was “inactive” and the Activity [2] was “inactive”.
For `C/C1=C\[C@@H]2[C@H](CC[C@@]3(C)O[C@@H]3[C@H]3[C@@H](O)[C@@H](C)C[C@]3(OC(=O)c3ccccc3)C1=O)C2(C)C`, the inhibition [1] was “inactive”, the Activity (A2780) was “inactive” and the Activity [2] was “inactive”.
